Measurements taken from ChEMBL document CHEMBL3792351, “Synthesis and anti-inflammatory activity evaluation of a novel series of 6-phenoxy-[1,2,4]triazolo[3,4-a]phthalazine-3-carboxamide derivatives” (Bioorg Med Chem Lett, 2016).
The source made the active and inactive calls. No cut-off for these calls is given here.

How the values were obtained:
HeLa [1] = test: Inhibition of TNFalpha-induced NFkappaB (unknown origin) activation expressed in human HeLa cells at 100 uM pre-incubated for 8 hrs followed by stimulation with TNFalpha for 8 hrs by luciferase reporter assay; assay type: cell-based
Summary of the method: (§1)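 HeLa cells transiently transfected 48 h with NF-κB-dependent luciferase reporter, pretreated 8 h with compounds (100 μM screen or indicated concentrations), then TNF-α (10 ng/ml) 8 h; luciferase activity read. Mean ± standard deviation, three independent experiments; compared with TNF-α-stimulated cells.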

HeLa [2] = test: Cytotoxicity against human HeLa cells assessed as cell viability at 100 uM after 24 hrs by MTT assay; assay type: cell-based
Summary of the method: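 HeLa cells treated with compounds at indicated concentrations for 24 h; viability by MTT. Mean ± standard deviation of three independent experiments.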

HeLa [3] = test: Inhibition of TNFalpha-induced NFkappaB (unknown origin) activation expressed in human HeLa cells pre-incubated for 8 hrs followed by stimulation with TNFalpha for 8 hrs by luciferase reporter assay; assay type: cell-based; summary of the method: as §1
Mus musculus [4] = test: Antiinflammatory activity in Kunming mouse assessed as inhibition of xylene-induced ear edema at 100 mg/kg, po administered 6 hrs before xylene challenge measured after 30 mins relative to vehicle treated control; assay type: functional
Mus musculus [5] = test: Antiinflammatory activity in Kunming mouse assessed as inhibition of xylene-induced ear edema at 100 mg/kg, ip administered 0.5 hrs before xylene challenge measured after 30 mins relative to vehicle treated control; assay type: functional
Summary of the method: (§2)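 Xylene-induced ear edema, Kunming mice (18-22 g), 8 per group; drug-treated, indomethacin and normal control groups; single i.p. dose. Edema reported in mg (mean ± SEM), inhibition rate (%) vs DMSO vehicle group; p<0.05 vs vehicle.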

Mus musculus [6] = test: Antiinflammatory activity in Kunming mouse assessed as inhibition of xylene-induced ear edema at 100 mg/kg, po administered 4 hrs before xylene challenge measured after 30 mins relative to vehicle treated control; assay type: functional
Mus musculus [7] = test: Antiinflammatory activity in Kunming mouse assessed as inhibition of xylene-induced ear edema at 100 mg/kg, po administered 3 hrs before xylene challenge measured after 30 mins relative to vehicle treated control; assay type: functional
Mus musculus [8] = test: Antiinflammatory activity in Kunming mouse assessed as inhibition of xylene-induced ear edema at 100 mg/kg, po administered 2 hrs before xylene challenge measured after 30 mins relative to vehicle treated control; assay type: functional
Mus musculus [9] = test: Antiinflammatory activity in Kunming mouse assessed as inhibition of xylene-induced ear edema at 100 mg/kg, po administered 5 hrs before xylene challenge measured after 30 mins relative to vehicle treated control; assay type: functional
Mus musculus [10] = test: Antiinflammatory activity in Kunming mouse assessed as inhibition of xylene-induced ear edema at 100 mg/kg, po administered 1 hr before xylene challenge measured after 30 mins relative to vehicle treated control; assay type: functional
Mus musculus [11] = test: Antiinflammatory activity in Kunming mouse assessed as inhibition of xylene-induced ear edema at 50 mg/kg, po administered 5 hrs before xylene challenge measured after 30 mins relative to vehicle treated control; assay type: functional
Summary of the method: (§3)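 Kunming mice (18-22 g), xylene ear edema; compound given orally at 1, 2, 3, 4, 5 or 6 h before xylene application. Inhibition (%) vs vehicle control group at the corresponding time; p<0.05 vs vehicle.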

Mus musculus [12] = test: Antiinflammatory activity in Kunming mouse assessed as inhibition of xylene-induced ear edema at 50 mg/kg, po administered 1 hr before xylene challenge measured after 30 mins relative to vehicle treated control; assay type: functional; summary of the method: as §3
Mus musculus [13] = test: Antiinflammatory activity in Kunming mouse assessed as inhibition of xylene-induced ear edema at 50 mg/kg, po administered 2 hrs before xylene challenge measured after 30 mins relative to vehicle treated control; assay type: functional; summary of the method: as §3
Mus musculus [14] = test: Antiinflammatory activity in Kunming mouse assessed as inhibition of xylene-induced ear edema at 50 mg/kg, ip administered 0.5 hrs before xylene challenge measured after 30 mins relative to vehicle treated control; assay type: functional; summary of the method: as §2
Mus musculus [15] = test: Antiinflammatory activity in Kunming mouse assessed as inhibition of xylene-induced ear edema at 50 mg/kg, po administered 4 hrs before xylene challenge measured after 30 mins relative to vehicle treated control; assay type: functional; summary of the method: as §3
Mus musculus [16] = test: Antiinflammatory activity in Kunming mouse assessed as inhibition of xylene-induced ear edema at 50 mg/kg, po administered 3 hrs before xylene challenge measured after 30 mins relative to vehicle treated control; assay type: functional; summary of the method: as §3
Mus musculus [17] = test: Antiinflammatory activity in Kunming mouse assessed as inhibition of xylene-induced ear edema at 50 mg/kg, po administered 6 hrs before xylene challenge measured after 30 mins relative to vehicle treated control; assay type: functional; summary of the method: as §3

Cc1ccccc1Oc1nn2c(C(N)=O)nnc2c2ccccc12
inhibition (HeLa [1]): Active

Cc1cccc2c3c(ccc12)C1=C(C(=O)C3=O)[C@@H](C)CO1
inhibition (HeLa [1]): Active

NC(=O)c1nnc2c3ccccc3c(Oc3ccc(Cl)cc3Cl)nn12
Activity (HeLa [2]): Toxic | inhibition (HeLa [1]): Active | inhibition (HeLa [3]): Dose-dependent effect

Cc1ccc(Oc2nn3c(C(N)=O)nnc3c3ccccc23)cc1
inhibition (HeLa [1]): Active

NC(=O)c1nnc2c3ccccc3c(Oc3ccc(Cl)cc3)nn12
inhibition (HeLa [1]): Active

NC(=O)c1nnc2c3ccccc3c(Oc3cccc(F)c3)nn12
inhibition (HeLa [1]): Active

NC(=O)c1nnc2c3ccccc3c(Oc3ccc(F)cc3)nn12
inhibition (HeLa [1]): Active

COc1ccc2c(c1)c(CC(=O)O)c(C)n2C(=O)c1ccc(Cl)cc1 [INDOMETHACIN]
inhibition in vivo at 100 mg/kg (Mus musculus [4]): 29.6% | inhibition in vivo at 100 mg/kg (Mus musculus [5]): 59.2% | inhibition in vivo at 100 mg/kg (Mus musculus [6]): 63.4% | inhibition in vivo at 100 mg/kg (Mus musculus [7]): 27.7% | inhibition in vivo at 100 mg/kg (Mus musculus [8]): 22.5% | inhibition in vivo at 100 mg/kg (Mus musculus [9]): 53.5% | inhibition in vivo at 100 mg/kg (Mus musculus [10]): 19.1%

NC(=O)c1nnc2c3ccccc3c(Oc3ccc(Br)cc3)nn12
inhibition (HeLa [1]): Active

COc1ccc(Oc2nn3c(C(N)=O)nnc3c3ccccc23)cc1
inhibition (HeLa [1]): Active

Cc1cccc(Oc2nn3c(C(N)=O)nnc3c3ccccc23)c1
inhibition in vivo at 50 mg/kg (Mus musculus [11]): 22.4% | Activity (HeLa [2]): Non-toxic | inhibition in vivo at 50 mg/kg (Mus musculus [12]): 5.63% | inhibition in vivo at 50 mg/kg (Mus musculus [13]): 8.92% | inhibition (HeLa [1]): Active | inhibition (HeLa [3]): Dose-dependent effect | inhibition in vivo at 50 mg/kg (Mus musculus [14]): 58.2% | inhibition in vivo at 50 mg/kg (Mus musculus [15]): 38.9% | inhibition in vivo at 50 mg/kg (Mus musculus [16]): 22.7% | inhibition in vivo at 50 mg/kg (Mus musculus [17]): 8.19%

NC(=O)c1nnc2c3ccccc3c(Oc3ccccc3F)nn12
inhibition (HeLa [1]): Active

NC(=O)c1nnc2c3ccccc3c(Oc3cccc(Cl)c3)nn12
inhibition (HeLa [1]): Active
